# Where two headings read alike, the source gives them in different places.
# Tests used:
# CHLA-258 cell line = assay: DIMSCAN in vitro cytotoxicity testing, CHLA-258; type: cell-based; details: CHLA-258
# Procedure, shortened: (§1)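 Test compound incubated with cells of a 24-line pediatric cancer panel for 96 h at 0.1 nM to 1 μM, then assessed by DIMSCAN. Relative IC50 (rIC50) derived per line. Panel comparison value is the panel rIC50 divided by the rIC50 of each cell line.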
# [1] = tested on: OS-1 osteosarcoma xenograft; assay: PPTP in vivo xenograft testing, OS-1; set-up: species or system mice
# CHLA258 Ewing xenograft = assay: PPTP in vivo xenograft testing, CHLA258; set-up: species or system mice
# [2] = tested on: PPTP in vitro cell line panel; assay: DIMSCAN in vitro cytotoxicity testing, panel summary; type: cell-based
# CHLA-266 cell line = assay: DIMSCAN in vitro cytotoxicity testing, CHLA-266; type: cell-based
# Procedure, shortened: as §1
# [3] = tested on: Rh30 ALV rhabdomyosarcoma xenograft; assay: PPTP in vivo xenograft testing, Rh30; set-up: species or system mice
# [4] = tested on: NB-1771 neuroblastoma xenograft; assay: PPTP in vivo xenograft testing, NB-1771; set-up: species or system mice
# NB-1643 cell line = assay: DIMSCAN in vitro cytotoxicity testing, NB-1643; type: cell-based
# Procedure, shortened: as §1
# [5] = tested on: ALL-2 ALL B-precursor xenograft; assay: PPTP in vivo xenograft testing, ALL-2; set-up: species or system mice
# Karpas-299 cell line = assay: DIMSCAN in vitro cytotoxicity testing, Karpas-299; type: cell-based
# Procedure, shortened: as §1
# [6] = 1 mg/kg IP Q4Dx3 repeated at Day 21
structure (smiles),measurement,setting,value
C=C1C[C@@H]2CC[C@@]34C[C@H]5O[C@H]6[C@@H](O3)[C@H]3O[C@H](CC[C@@H]3O[C@H]6[C@H]5O4)CC(=O)C[C@@H]3[C@@H](OC)[C@@H](C[C@H](O)CN)O[C@H]3C[C@H]3O[C@@H](CC[C@@H]1O2)C[C@@H](C)C3=C [Eribulin],Panel rIC50/Line rIC50,CHLA-258 cell line,0.54
same,Relative in/out%,CHLA-258 cell line,−84%
same,Ymin % (observed),CHLA-258 cell line,6.29%
same,Response activity,[1]; 1 mg/kg IP,High (A high level of activity is indicated by a score of 6 or more)
same,T/C volume activity,[1]; 1 mg/kg IP,Low (Low activity = T/C >0.45)
same,EFS T/C,[1]; [6],>1.5
same,Median final RTV (CD45%),[1]; [6],0.4
same,Tumor volume T/C,"[1]; 1 mg/kg IP, Day 21 or earlier",0.64
same,EFS activity,CHLA258 Ewing xenograft; 1 mg/kg IP,"High (High activity requires: (a) an EFS T/C >2; (b) a significant difference in EFS distributions, and (c) a net reduction in median tumor volume for animals in the treated group at the end of treatment as compared to at treatment initiation)"
same,Response activity,CHLA258 Ewing xenograft; 1 mg/kg IP,High (A high level of activity is indicated by a score of 6 or more)
same,T/C volume activity,CHLA258 Ewing xenograft; 1 mg/kg IP,High (High activity = T/C ≤0.15)
same,EFS T/C,CHLA258 Ewing xenograft; [6],>4.2
same,Median final RTV (CD45%),CHLA258 Ewing xenograft; [6],0.0
same,Tumor volume T/C,"CHLA258 Ewing xenograft; 1 mg/kg IP, Day 21 or earlier",0.01
same,"Panel rIC50/Line rIC50, maximum",[2]; maximum of PPTP cell lines,>2.74
same,"Relative in/out%, maximum",[2]; maximum of PPTP cell lines,−18%
same,"Ymin % (observed), maximum",[2]; maximum of PPTP cell lines,20.92%
same,"Panel rIC50/Line rIC50, median",[2]; median of PPTP cell lines,1.20
same,"Relative in/out%, median",[2]; median of PPTP cell lines,−89%
same,"Ymin % (observed), median",[2]; median of PPTP cell lines,1.79%
same,"Panel rIC50/Line rIC50, minimum",[2]; minimum of PPTP cell lines,0.02
same,"Relative in/out%, minimum",[2]; minimum of PPTP cell lines,−100%
same,"Ymin % (observed), minimum",[2]; minimum of PPTP cell lines,0.00%
same,IC50,"[2]; read-out: rIC50, maximum, maximum of PPTP cell lines",14.8 nM
same,IC50,"[2]; read-out: rIC50, median, median of PPTP cell lines",0.27 nM
same,IC50,"[2]; read-out: rIC50, minimum, minimum of PPTP cell lines",< 0.1 nM
same,IC50,"[2]; read-out: rIC50, most sensitive cell lines, lymphoid origin (three ALL, one ALCL, one NHL)",< 0.1 nM
same,IC50,"[2]; read-out: rIC50, other (non-neuroblastoma) PPTP cell lines",0.14 nM
same,IC50,"[2]; read-out: relative IC50 (rIC50), range, range over the PPTP cell lines",0.1 to 14.8 nM
same,Panel rIC50/Line rIC50,CHLA-266 cell line; CHLA-266,0.71
same,Relative in/out%,CHLA-266 cell line; CHLA-266,−79%
same,Ymin % (observed),CHLA-266 cell line; CHLA-266,5.54%
same,IC50,"CHLA-266 cell line; Homo sapiens, CHLA-266, 96 h, read-out: rIC50",0.38 nM
same,EFS activity,[3]; 1 mg/kg IP,"High (High activity requires: (a) an EFS T/C >2; (b) a significant difference in EFS distributions, and (c) a net reduction in median tumor volume for animals in the treated group at the end of treatment as compared to at treatment initiation)"
same,Response activity,[3]; 1 mg/kg IP,High (A high level of activity is indicated by a score of 6 or more)
same,T/C volume activity,[3]; 1 mg/kg IP,High (High activity = T/C ≤0.15)
same,EFS T/C,[3]; [6],>3.8
same,Median final RTV (CD45%),[3]; [6],0.0
same,Tumor volume T/C,"[3]; 1 mg/kg IP, Day 21 or earlier",0.06
same,EFS activity,[4]; 1 mg/kg IP,Low (Low activity = EFS T/C <2)
same,Response activity,[4]; 1 mg/kg IP,Int (intermediate activity by a score of ≥2 but <6)
same,T/C volume activity,[4]; 1 mg/kg IP,Low (Low activity = T/C >0.45)
same,EFS T/C,[4]; [6],2.0
same,Median final RTV (CD45%),[4]; [6],>4
same,Time to event,[4]; [6],14.8
same,Tumor volume T/C,"[4]; 1 mg/kg IP, Day 21 or earlier",0.56
same,Panel rIC50/Line rIC50,NB-1643 cell line; NB-1643,0.57
same,Relative in/out%,NB-1643 cell line; NB-1643,−97%
same,Ymin % (observed),NB-1643 cell line; NB-1643,0.53%
same,IC50,"NB-1643 cell line; NB-1643, 96 h, read-out: rIC50",0.47 nM
same,EFS activity,[5]; 1.5 mg/kg IP,"High (High activity requires: (a) an EFS T/C >2; (b) a significant difference in EFS distributions, and (c) a net reduction in median tumor volume for animals in the treated group at the end of treatment as compared to at treatment initiation)"
same,Response activity,[5]; 1.5 mg/kg IP,High (A high level of activity is indicated by a score of 6 or more)
same,EFS T/C,[5]; 1.5 mg/kg IP Q4Dx3 repeated at Day 21,>2.8
same,Median final RTV (CD45%),"[5]; CD45%, 1.5 mg/kg IP",0.0%
same,IC50,"Karpas-299 cell line; Homo sapiens, KARPAS-299, 96 h, read-out: rIC50",< 0.1 nM
same,Panel rIC50/Line rIC50,Karpas-299 cell line; Karpas-299,>2.74
same,Relative in/out%,Karpas-299 cell line; Karpas-299,−100%
same,Ymin % (observed),Karpas-299 cell line; Karpas-299,0.03%
